Data as given in ChEMBL document CHEMBL4190262, “Tuning of β-glucosidase and α-galactosidase inhibition by generation and in situ screening of a library of pyrrolidine-triazole hybrid molecules” (Eur J Med Chem, 2017).
Active and inactive are the calls of the source. The calls are words filed in the database; no cut-off is given here.

How the values were obtained:
[1] = biological target: T1, Alpha-mannosidase (Canavalia ensiformis) (UniProt C0HJB3); test: Inhibition of jack bean alpha-mannosidase at 1 mM using p-nitrophenyl glycopyranoside preincubated for 5 mins followed by substrate addition measured after 20 mins by visible absorption spectroscopic method relative to control
T1 sequence (whole entry): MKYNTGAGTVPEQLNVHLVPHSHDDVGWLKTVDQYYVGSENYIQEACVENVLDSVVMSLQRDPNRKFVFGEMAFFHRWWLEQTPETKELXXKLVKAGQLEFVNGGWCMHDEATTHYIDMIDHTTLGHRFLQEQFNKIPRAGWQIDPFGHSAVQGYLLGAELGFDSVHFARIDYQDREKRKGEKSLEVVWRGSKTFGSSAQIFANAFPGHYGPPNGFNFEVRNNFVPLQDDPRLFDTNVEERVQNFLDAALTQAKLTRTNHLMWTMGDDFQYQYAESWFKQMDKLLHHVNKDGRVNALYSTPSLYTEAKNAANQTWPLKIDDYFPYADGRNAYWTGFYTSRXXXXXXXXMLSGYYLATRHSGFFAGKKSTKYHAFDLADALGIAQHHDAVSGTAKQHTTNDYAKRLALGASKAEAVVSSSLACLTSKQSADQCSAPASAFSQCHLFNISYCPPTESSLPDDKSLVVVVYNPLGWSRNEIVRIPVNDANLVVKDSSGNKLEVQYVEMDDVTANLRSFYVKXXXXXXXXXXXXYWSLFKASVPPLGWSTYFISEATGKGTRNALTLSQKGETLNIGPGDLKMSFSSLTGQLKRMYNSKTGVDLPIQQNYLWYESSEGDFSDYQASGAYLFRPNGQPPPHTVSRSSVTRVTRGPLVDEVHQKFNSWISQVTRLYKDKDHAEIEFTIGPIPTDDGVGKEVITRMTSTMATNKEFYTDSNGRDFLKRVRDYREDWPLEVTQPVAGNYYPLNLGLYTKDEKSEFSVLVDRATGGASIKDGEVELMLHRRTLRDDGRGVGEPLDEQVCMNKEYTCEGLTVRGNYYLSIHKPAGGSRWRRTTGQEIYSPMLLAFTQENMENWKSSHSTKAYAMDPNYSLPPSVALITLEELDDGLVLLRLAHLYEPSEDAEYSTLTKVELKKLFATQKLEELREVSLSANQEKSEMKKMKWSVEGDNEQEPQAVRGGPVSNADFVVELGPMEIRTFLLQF
How it was run: (§1)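 Test compound at 1 mM in well. Mix: 0.01–0.5 units/mL enzyme plus 10 mM p-nitrophenyl glycopyranoside (aqueous solution), buffered to the enzyme's optimal pH. Enzyme and inhibitor preincubated 5 min at rt. Substrate then added and incubated 20 min at 37 °C. Stopped with sodium borate (pH 9.8). p-Nitrophenolate read at 405 nm. Duplicates averaged.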

Alpha-galactosidase = Alpha-galactosidase (Coffea arabica, UniProt Q42656); test: Inhibition of coffee beans alpha-galactosidase using p-nitrophenyl glycopyranoside preincubated for 5 mins followed by substrate addition measured after 20 mins by visible absorption spectroscopic method
How it was run: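 IC50 determined only for compounds giving ≥80% inhibition at 1 mM, read from plots of % inhibition versus inhibitor concentration. p-Nitrophenyl glycopyranoside substrate (10 mM solution) at the enzyme's optimal pH, with 0.01–0.5 units/mL enzyme. 5 min rt preincubation with enzyme, then 20 min at 37 °C. Borate stop (pH 9.8), absorbance at 405 nm. Duplicates averaged.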

Canavalia ensiformis = test: Inhibition of jack bean beta-N-acetylglucosaminidase at 1 mM using p-nitrophenyl glycopyranoside preincubated for 5 mins followed by substrate addition measured after 20 mins by visible absorption spectroscopic method relative to control; how it was run: as §1
Prunus dulcis = test: Inhibition of almond beta-glucosidase at 1 mM using p-nitrophenyl glycopyranoside preincubated for 5 mins followed by substrate addition measured after 20 mins by visible absorption spectroscopic method relative to control; how it was run: as §1
Oryza sativa = test: Inhibition of rice alpha-glucosidase at 1 mM using p-nitrophenyl glycopyranoside preincubated for 5 mins followed by substrate addition measured after 20 mins by visible absorption spectroscopic method relative to control; how it was run: as §1
Aspergillus niger = test: Inhibition of Aspergillus niger amyloglucosidase at 1 mM using p-nitrophenyl glycopyranoside preincubated for 5 mins followed by substrate addition measured after 20 mins by visible absorption spectroscopic method relative to control; how it was run: as §1
Cornu aspersum = test: Inhibition of snail beta-mannosidase at 1 mM using p-nitrophenyl glycopyranoside preincubated for 5 mins followed by substrate addition measured after 20 mins by visible absorption spectroscopic method relative to control; how it was run: as §1
Saccharomyces cerevisiae = test: Inhibition of yeast alpha glucosidase at 1 mM using p-nitrophenyl glycopyranoside preincubated for 5 mins followed by substrate addition measured after 20 mins by visible absorption spectroscopic method relative to control; how it was run: as §1
[2] = biological target: Alpha-galactosidase (Coffea arabica) (UniProt Q42656); test: Inhibition of coffee beans alpha-galactosidase at 50 uM using p-nitrophenyl glycopyranoside preincubated for 5 mins followed by substrate addition measured after 20 mins by visible absorption spectroscopic method relative to control
How it was run: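 Crude triazoles from in situ CuAAC (ascorbate/CuSO4, 24 h rt, water-diluted) were screened at 50 μM per well, assuming full conversion. Enzyme was coffee bean α-galactosidase at pH 6, 37 °C, with p-nitrophenyl glycoside substrate and 405 nm read-out. Blanks of CuSO4, ascorbate and each alkyne were run.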

[3] = biological target: Beta-galactosidase (Escherichia coli) (UniProt Q8VNN2); test: Inhibition of Escherichia coli beta-galactosidase at 1 mM using p-nitrophenyl glycopyranoside preincubated for 5 mins followed by substrate addition measured after 20 mins by visible absorption spectroscopic method relative to control; how it was run: as §1
Bos taurus = species on record: Bos taurus; test: Inhibition of bovine kidney alpha-L-fucosidase at 1 mM using p-nitrophenyl glycopyranoside preincubated for 5 mins followed by substrate addition measured after 20 mins by visible absorption spectroscopic method relative to control; how it was run: as §1
[4] = biological target: T2, Beta-galactosidase (Aspergillus oryzae) (UniProt B7VU80); test: Inhibition of Aspergillus oryzae beta-galactosidase at 1 mM using p-nitrophenyl glycopyranoside preincubated for 5 mins followed by substrate addition measured after 20 mins by visible absorption spectroscopic method relative to control; how it was run: as §1
T2 sequence (whole entry): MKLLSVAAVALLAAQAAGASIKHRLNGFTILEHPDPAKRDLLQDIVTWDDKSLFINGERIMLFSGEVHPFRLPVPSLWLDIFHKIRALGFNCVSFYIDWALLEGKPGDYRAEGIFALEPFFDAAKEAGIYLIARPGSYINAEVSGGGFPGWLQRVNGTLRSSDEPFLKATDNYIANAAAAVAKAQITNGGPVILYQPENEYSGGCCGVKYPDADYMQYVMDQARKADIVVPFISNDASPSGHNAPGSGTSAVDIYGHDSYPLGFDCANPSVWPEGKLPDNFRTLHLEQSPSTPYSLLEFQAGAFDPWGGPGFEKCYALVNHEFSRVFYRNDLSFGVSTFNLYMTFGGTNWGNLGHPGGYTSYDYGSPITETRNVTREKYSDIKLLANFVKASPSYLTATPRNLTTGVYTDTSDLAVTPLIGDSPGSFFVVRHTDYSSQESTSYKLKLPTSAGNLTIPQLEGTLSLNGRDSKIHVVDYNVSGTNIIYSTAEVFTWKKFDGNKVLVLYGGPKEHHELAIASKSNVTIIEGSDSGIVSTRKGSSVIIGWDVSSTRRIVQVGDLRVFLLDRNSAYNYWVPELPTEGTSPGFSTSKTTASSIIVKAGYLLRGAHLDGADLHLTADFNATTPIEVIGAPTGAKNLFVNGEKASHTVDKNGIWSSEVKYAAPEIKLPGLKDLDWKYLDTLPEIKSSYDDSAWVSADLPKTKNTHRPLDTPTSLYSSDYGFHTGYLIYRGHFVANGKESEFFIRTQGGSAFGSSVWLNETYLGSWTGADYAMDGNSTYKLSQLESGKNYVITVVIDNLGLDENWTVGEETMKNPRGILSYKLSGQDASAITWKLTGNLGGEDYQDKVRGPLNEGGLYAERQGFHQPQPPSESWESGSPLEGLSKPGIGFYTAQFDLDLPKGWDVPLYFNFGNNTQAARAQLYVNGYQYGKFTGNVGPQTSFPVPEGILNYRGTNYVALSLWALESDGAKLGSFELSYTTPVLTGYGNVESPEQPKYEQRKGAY

[5] = biological target: Alpha-galactosidase (Coffea arabica) (UniProt Q42656); test: Inhibition of coffee beans alpha-galactosidase at 1 mM using p-nitrophenyl glycopyranoside preincubated for 5 mins followed by substrate addition measured after 20 mins by visible absorption spectroscopic method relative to control; how it was run: as §1

Alpha-galactosidase (Coffea arabica), sequence (Q42656 16-378 limits assumed): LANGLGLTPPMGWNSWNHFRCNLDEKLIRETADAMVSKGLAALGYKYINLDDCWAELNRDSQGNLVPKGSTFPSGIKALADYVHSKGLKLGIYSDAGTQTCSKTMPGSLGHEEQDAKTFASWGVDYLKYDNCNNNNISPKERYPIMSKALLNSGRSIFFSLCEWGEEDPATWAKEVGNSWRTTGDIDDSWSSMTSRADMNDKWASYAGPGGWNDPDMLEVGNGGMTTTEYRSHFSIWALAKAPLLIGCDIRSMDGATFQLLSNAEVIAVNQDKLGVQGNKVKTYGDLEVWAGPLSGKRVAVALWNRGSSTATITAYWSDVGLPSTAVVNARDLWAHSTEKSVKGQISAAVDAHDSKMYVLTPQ
Beta-galactosidase (Escherichia coli), sequence (Q8VNN2 whole entry, looked up): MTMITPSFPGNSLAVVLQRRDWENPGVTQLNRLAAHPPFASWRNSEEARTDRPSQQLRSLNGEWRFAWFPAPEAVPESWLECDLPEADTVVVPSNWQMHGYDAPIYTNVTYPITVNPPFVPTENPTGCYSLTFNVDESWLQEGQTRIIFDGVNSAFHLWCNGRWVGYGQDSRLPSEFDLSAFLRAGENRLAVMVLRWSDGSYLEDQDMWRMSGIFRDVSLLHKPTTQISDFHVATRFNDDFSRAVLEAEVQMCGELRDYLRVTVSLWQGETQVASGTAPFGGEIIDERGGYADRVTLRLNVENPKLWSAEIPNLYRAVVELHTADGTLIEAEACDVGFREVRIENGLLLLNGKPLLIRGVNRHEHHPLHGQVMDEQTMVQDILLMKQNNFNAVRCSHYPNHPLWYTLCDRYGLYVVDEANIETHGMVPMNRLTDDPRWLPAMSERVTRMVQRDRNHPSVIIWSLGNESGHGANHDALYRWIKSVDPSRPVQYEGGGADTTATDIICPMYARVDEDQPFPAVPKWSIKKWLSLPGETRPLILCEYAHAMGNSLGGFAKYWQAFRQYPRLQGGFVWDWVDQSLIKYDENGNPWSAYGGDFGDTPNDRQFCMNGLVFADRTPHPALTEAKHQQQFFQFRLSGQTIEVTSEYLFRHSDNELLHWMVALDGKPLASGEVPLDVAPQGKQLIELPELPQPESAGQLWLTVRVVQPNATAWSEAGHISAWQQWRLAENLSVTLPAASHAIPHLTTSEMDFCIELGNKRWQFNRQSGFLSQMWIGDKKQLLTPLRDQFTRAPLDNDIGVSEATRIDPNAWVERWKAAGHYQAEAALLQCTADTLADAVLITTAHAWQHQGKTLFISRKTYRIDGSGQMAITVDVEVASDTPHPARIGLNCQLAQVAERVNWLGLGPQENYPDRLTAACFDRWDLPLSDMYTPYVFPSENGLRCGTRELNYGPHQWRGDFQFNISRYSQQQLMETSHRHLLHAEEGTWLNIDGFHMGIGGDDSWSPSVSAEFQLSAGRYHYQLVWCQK
Alpha-galactosidase, sequence (Q42656 whole entry): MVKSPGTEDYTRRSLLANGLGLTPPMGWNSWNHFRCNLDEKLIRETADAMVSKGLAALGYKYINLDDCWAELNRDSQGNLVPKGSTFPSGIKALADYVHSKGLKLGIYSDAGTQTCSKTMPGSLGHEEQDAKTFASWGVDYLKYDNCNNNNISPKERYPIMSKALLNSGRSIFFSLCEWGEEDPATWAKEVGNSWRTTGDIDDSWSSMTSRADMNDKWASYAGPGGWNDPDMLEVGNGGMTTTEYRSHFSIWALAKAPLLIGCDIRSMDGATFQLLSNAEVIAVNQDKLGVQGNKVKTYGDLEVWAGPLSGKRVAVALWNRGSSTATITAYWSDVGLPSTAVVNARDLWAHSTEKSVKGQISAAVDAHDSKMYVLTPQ

`[N-]=[N+]=NC[C@H]1NC[C@@H](O)[C@H]1O` was tested, and the inhibition [1] was 43%, the IC50 (Alpha-galactosidase) was 127 µM and the inhibition (Canavalia ensiformis) was “inactive”. For the same compound, the inhibition (Prunus dulcis) was 89%, the inhibition (Oryza sativa) was “inactive” and the inhibition (Aspergillus niger) was “inactive”. The inhibition (Cornu aspersum) was “inactive”, the inhibition (Saccharomyces cerevisiae) was “inactive” and the inhibition [2] was 38%. The inhibition [3] was “inactive”, the inhibition (Bos taurus) was “inactive” and the inhibition [4] was 50%. The inhibition [5] was 88%.
